Laboratory results reported in ChEMBL document CHEMBL5058577, “EUbOPEN Chemogenomics Library 2 (Multiplex)” (2022).

Tested on: U2OS
Experiment: Multiplex assay against U2OS
Assay type: toxicity, cell-based
Conditions: human
In short: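 Compound was added to live cells that had been stained at seeding with Hoechst33342, BioTracker Green Microtubule Cytoskeleton Dye, MitoTracker Red and Annexin V Alexa Fluor 680, and imaging followed on a CQ1 microscope at 37°C and 5% CO2. CellPathfinder machine-learning gating divided cells into Hoechst high-intensity objects or normal cells, normal cells into healthy, pyknosed or fragmented nuclei, and pyknosed cells into mitotic or apoptotic. Tubulin, mitochondrial-mass and membrane-permeability phenotypes are per cents of healthy-nucleus cells.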

[1] = 12 h, 1 µM, compound concentration 1 uM, replicate 1
[2] = 12 h, 1 µM, compound concentration 1 uM, replicate 2
[3] = 12 h, 10 µM, compound concentration 10 uM, replicate 1
[4] = 12 h, 10 µM, compound concentration 10 uM, replicate 2
[5] = 24 h, 1 µM, compound concentration 1 uM, replicate 1
[6] = 24 h, 1 µM, compound concentration 1 uM, replicate 2
[7] = 24 h, 10 µM, compound concentration 10 uM, replicate 1
[8] = 24 h, 10 µM, compound concentration 10 uM, replicate 2
[9] = 48 h, 1 µM, compound concentration 1 uM, replicate 1
[10] = 48 h, 1 µM, compound concentration 1 uM, replicate 2
[11] = 48 h, 10 µM, compound concentration 10 uM, replicate 1
[12] = 48 h, 10 µM, compound concentration 10 uM, replicate 2

CN[C@@H](C)C(=O)N[C@H](C(=O)N1CCC[C@H]1C(=O)Nc1snnc1-c1ccccc1)C1CCCCC1 [GDC-0152]
Population Apoptotic (%) [1]: 60%
Population Fragmented Nuclei (%) [1]: 25%
Population Healthy Nuclei (%) [1]: 61%
Population Hoechst High Intensity Objects (%) [1]: 5%
Population Membrane Permeable-Phenotype (%) [1]: 51%
Population Mitochondria Different-Phenotype (%) [1]: 24%
Population Mitotic Cells (%) [1]: 39%
Population Normal (%) [1]: 94%
Population Pyknosed Nuclei (%) [1]: 13%
Population Tubulin-Different-Phenotype (%) [1]: 47%
Total Cell Count [1]: 176
Population Apoptotic (%) [2]: 89%
Population Fragmented Nuclei (%) [2]: 21%
Population Healthy Nuclei (%) [2]: 60%
Population Hoechst High Intensity Objects (%) [2]: 11%
Population Membrane Permeable-Phenotype (%) [2]: 50%
Population Mitochondria Different-Phenotype (%) [2]: 38%
Population Mitotic Cells (%) [2]: 10%
Population Normal (%) [2]: 88%
Population Pyknosed Nuclei (%) [2]: 17%
Population Tubulin-Different-Phenotype (%) [2]: 52%
Total Cell Count [2]: 121
Population Apoptotic (%) [3]: 72%
Population Fragmented Nuclei (%) [3]: 39%
Population Healthy Nuclei (%) [3]: 44%
Population Hoechst High Intensity Objects (%) [3]: 4%
Population Membrane Permeable-Phenotype (%) [3]: 65%
Population Mitochondria Different-Phenotype (%) [3]: 61%
Population Mitotic Cells (%) [3]: 27%
Population Normal (%) [3]: 95%
Population Pyknosed Nuclei (%) [3]: 16%
Population Tubulin-Different-Phenotype (%) [3]: 76%
Total Cell Count [3]: 208
Population Apoptotic (%) [4]: 70%
Population Fragmented Nuclei (%) [4]: 18%
Population Healthy Nuclei (%) [4]: 65%
Population Hoechst High Intensity Objects (%) [4]: 5%
Population Membrane Permeable-Phenotype (%) [4]: 73%
Population Mitochondria Different-Phenotype (%) [4]: 70%
Population Mitotic Cells (%) [4]: 29%
Population Normal (%) [4]: 94%
Population Pyknosed Nuclei (%) [4]: 15%
Population Tubulin-Different-Phenotype (%) [4]: 91%
Total Cell Count [4]: 114
Population Apoptotic (%) [5]: 72%
Population Fragmented Nuclei (%) [5]: 21%
Population Healthy Nuclei (%) [5]: 55%
Population Hoechst High Intensity Objects (%) [5]: 5%
Population Membrane Permeable-Phenotype (%) [5]: 20%
Population Mitochondria Different-Phenotype (%) [5]: 18%
Population Mitotic Cells (%) [5]: 27%
Population Normal (%) [5]: 94%
Population Pyknosed Nuclei (%) [5]: 23%
Population Tubulin-Different-Phenotype (%) [5]: 19%
Total Cell Count [5]: 196
Population Apoptotic (%) [6]: 85%
Population Fragmented Nuclei (%) [6]: 34%
Population Healthy Nuclei (%) [6]: 44%
Population Hoechst High Intensity Objects (%) [6]: 8%
Population Membrane Permeable-Phenotype (%) [6]: 25%
Population Mitochondria Different-Phenotype (%) [6]: 28%
Population Mitotic Cells (%) [6]: 14%
Population Normal (%) [6]: 91%
Population Pyknosed Nuclei (%) [6]: 21%
Population Tubulin-Different-Phenotype (%) [6]: 27%
Total Cell Count [6]: 144
Population Apoptotic (%) [7]: 68%
Population Fragmented Nuclei (%) [7]: 36%
Population Healthy Nuclei (%) [7]: 43%
Population Hoechst High Intensity Objects (%) [7]: 3%
Population Membrane Permeable-Phenotype (%) [7]: 53%
Population Mitochondria Different-Phenotype (%) [7]: 59%
Population Mitotic Cells (%) [7]: 31%
Population Normal (%) [7]: 96%
Population Pyknosed Nuclei (%) [7]: 20%
Population Tubulin-Different-Phenotype (%) [7]: 59%
Total Cell Count [7]: 220
Population Apoptotic (%) [8]: 92%
Population Fragmented Nuclei (%) [8]: 20%
Population Healthy Nuclei (%) [8]: 40%
Population Hoechst High Intensity Objects (%) [8]: 10%
Population Membrane Permeable-Phenotype (%) [8]: 59%
Population Mitochondria Different-Phenotype (%) [8]: 65%
Population Mitotic Cells (%) [8]: 7%
Population Normal (%) [8]: 89%
Population Pyknosed Nuclei (%) [8]: 38%
Population Tubulin-Different-Phenotype (%) [8]: 81%
Total Cell Count [8]: 121
Population Apoptotic (%) [9]: 93%
Population Fragmented Nuclei (%) [9]: 35%
Population Healthy Nuclei (%) [9]: 32%
Population Hoechst High Intensity Objects (%) [9]: 8%
Population Membrane Permeable-Phenotype (%) [9]: 16%
Population Mitochondria Different-Phenotype (%) [9]: 12%
Population Mitotic Cells (%) [9]: 6%
Population Normal (%) [9]: 91%
Population Pyknosed Nuclei (%) [9]: 32%
Population Tubulin-Different-Phenotype (%) [9]: 9%
Total Cell Count [9]: 246
Population Apoptotic (%) [10]: 88%
Population Healthy Nuclei (%) [10]: 30%
Population Membrane Permeable-Phenotype (%) [10]: 38%
Population Mitochondria Different-Phenotype (%) [10]: 17%
Population Mitotic Cells (%) [10]: 11%
Population Pyknosed Nuclei (%) [10]: 34%
Population Tubulin-Different-Phenotype (%) [10]: 27%
Total Cell Count [10]: 170
Population Apoptotic (%) [11]: 100%
Population Fragmented Nuclei (%) [11]: 47%
Population Healthy Nuclei (%) [11]: 22%
Population Hoechst High Intensity Objects (%) [11]: 11%
Population Membrane Permeable-Phenotype (%) [11]: 39%
Population Mitochondria Different-Phenotype (%) [11]: 39%
Population Mitotic Cells (%) [11]: 0%
Population Normal (%) [11]: 88%
Population Pyknosed Nuclei (%) [11]: 29%
Population Tubulin-Different-Phenotype (%) [11]: 43%
Total Cell Count [11]: 246
Population Apoptotic (%) [12]: 98%
Population Fragmented Nuclei (%) [12]: 45%
Population Healthy Nuclei (%) [12]: 8%
Population Hoechst High Intensity Objects (%) [12]: 14%
Population Membrane Permeable-Phenotype (%) [12]: 80%
Population Mitochondria Different-Phenotype (%) [12]: 50%
Population Mitotic Cells (%) [12]: 1%
Population Normal (%) [12]: 85%
Population Pyknosed Nuclei (%) [12]: 45%
Population Tubulin-Different-Phenotype (%) [12]: 80%
Total Cell Count [12]: 138
